# Apaf-1 act: activators of human Apaf-1 apoptosome | activity change, negative = activation, % at 20 µM | actives 0.31% (n = 330,000) | Apaf-1 apoptosome caspase-3 activation, DEVD-Rh110 fluorescence; stronger effect = lower value | O14727;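 active = activity change at or below -40% at 20 µM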
# Target sequence (O14727 whole entry, looked up): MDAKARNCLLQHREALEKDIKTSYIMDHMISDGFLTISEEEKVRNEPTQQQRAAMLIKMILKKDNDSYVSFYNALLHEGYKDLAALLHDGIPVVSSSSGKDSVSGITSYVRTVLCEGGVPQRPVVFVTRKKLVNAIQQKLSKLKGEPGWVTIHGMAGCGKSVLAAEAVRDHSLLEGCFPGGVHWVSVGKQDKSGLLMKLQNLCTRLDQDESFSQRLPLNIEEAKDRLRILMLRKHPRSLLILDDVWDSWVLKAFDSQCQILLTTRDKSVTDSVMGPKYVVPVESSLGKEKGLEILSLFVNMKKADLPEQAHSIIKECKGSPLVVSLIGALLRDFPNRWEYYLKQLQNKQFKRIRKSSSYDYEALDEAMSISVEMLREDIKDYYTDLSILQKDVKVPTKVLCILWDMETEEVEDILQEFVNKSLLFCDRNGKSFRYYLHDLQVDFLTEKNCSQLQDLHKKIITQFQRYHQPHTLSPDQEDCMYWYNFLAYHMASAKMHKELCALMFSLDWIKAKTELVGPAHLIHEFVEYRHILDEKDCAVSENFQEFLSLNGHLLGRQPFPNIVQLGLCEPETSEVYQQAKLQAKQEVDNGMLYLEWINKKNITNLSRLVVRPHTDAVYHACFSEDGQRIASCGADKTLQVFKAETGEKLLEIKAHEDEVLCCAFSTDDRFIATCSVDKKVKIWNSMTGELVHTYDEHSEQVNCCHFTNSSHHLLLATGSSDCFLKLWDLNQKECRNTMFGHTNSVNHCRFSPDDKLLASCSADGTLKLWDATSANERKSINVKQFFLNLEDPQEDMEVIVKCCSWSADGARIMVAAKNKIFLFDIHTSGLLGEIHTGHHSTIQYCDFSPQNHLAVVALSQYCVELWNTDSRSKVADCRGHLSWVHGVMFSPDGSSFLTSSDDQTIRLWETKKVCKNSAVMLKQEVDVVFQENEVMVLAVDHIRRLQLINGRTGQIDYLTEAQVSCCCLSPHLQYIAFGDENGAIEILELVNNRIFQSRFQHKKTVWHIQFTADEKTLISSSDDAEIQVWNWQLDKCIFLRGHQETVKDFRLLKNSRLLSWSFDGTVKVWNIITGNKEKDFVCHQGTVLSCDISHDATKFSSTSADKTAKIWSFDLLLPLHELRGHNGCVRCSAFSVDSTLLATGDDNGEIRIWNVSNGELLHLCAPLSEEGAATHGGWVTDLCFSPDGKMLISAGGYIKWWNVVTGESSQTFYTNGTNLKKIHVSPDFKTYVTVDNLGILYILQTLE
#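 Assay system – biochemical Apaf-1 apoptosome reconstitution · Medium – 20 mM HEPES buffer, pH 7.5, containing CHAPS and BSA · Incubation – 30 min preincubation, 50 min reaction, room temperature · Measured by – Caspase-3-released Rh110 fluorescence, 540 nm emission, 480 nm excitation · Read-out – Caspase-3 cleavage activity downstream of Apaf-1 activation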
# Rh110 interf act: Rh110 signal interference in Apaf-1 activator counter-screen. shares compounds with Apaf-1 act. Rh110 fluorescence interference, quenched caspase reaction, Ex480/Em540. fluorescence interference (activity change), % at 20 µM, hits read low. 980 tested, under 10 active. AID 504616;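 active = mean activity change at or below -40% when tested at 20 µM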
# Apaf-1 act conf: confirmation of human Apaf-1 activators; activity change, negative = activation, % at 20 µM; actives 5% (n = 980); reconstituted apoptosome caspase-3 activity, DEVD-Rh110 fluorescence; stronger effect = lower value; shares compounds with Apaf-1 act;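 active = mean activity change at or below -40%, meaning activation of 40% or more, at 20 µM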
# Apaf1 act interf: counter-screen for Apaf-1 activators: fluorescence interference, dose response; shares compounds with Apaf-1 act; fluorescence interference counterscreen, Apaf-1 activator assay; EC50, µM; 55 tested, under 10 active; AID 588592; call rule not given here
# A number is an active result; n = inactive; x = no result shown. The list is a sample of the results.
SMILES,Apaf-1 act,Rh110 interf act,Apaf-1 act conf,others
O=C1c2ccccc2C(=O)c2[nH]c(=O)[nH]c21,n,x,x,
O=C(CC1Nc2cccc3cccc(c23)NC1=O)Nc1ccccc1 (centres undefined),n,x,x,
NC1=NC[C@H](Cc2ccc(O)cc2)N1CCC12CC3CC(CC(C3)C1)C2,n,x,x,
CC1CC(C)(C)NC(=O)O1 (centres undefined),-88,n,n,
O=C(CCc1ccccc1)N[C@@H]1c2ccccc2CC[C@H]1OCc1ccccc1,-41,n,n,
Cc1ccc(-c2nn3c(C)nnc3c3ccccc23)cc1S(=O)(=O)NC(C)c1ccccc1 (centres undefined),n,x,x,
COc1ccc(C[C@H]2CN3C(=NC[C@@H]3Cc3ccccc3)N2CCNC(=O)CCC2CCCCC2)cc1,n,x,x,
Cc1[nH]n(-c2ccccc2)c(=O)c1C(c1ccc(C(=O)O)cc1)c1c(C)[nH]n(-c2ccccc2)c1=O,n,x,x,
O=C(COC(=O)c1ccccc1Sc1ccc(C(F)(F)F)cc1[N+](=O)[O-])NC(=O)NC1CCCC1,n,x,x,
O=C(COC(=O)c1ccccc1)NCC1CCCO1 (centres undefined),n,x,x,
c1ccc2c(c1)CCN(C1=Nc3cccc4cccc1c34)C2,n,x,x,
O=C(NCCCO)Nc1ccc2nc(-c3ccco3)c(-c3ccco3)nc2c1,n,x,x,
Cc1cccc(CC(=O)Nc2ccon2)c1,-278,n,n,
Cc1cc(O)c(C(C)C)cc1N=Cc1cc([N+](=O)[O-])ccc1O,n,x,x,
C=CCn1c(N)c(C(=O)Nc2cccc(C)c2)c2nc3ccccc3nc21,n,x,x,
CCCC(C)NC(=O)c1cc(C(=O)OC)cc([N+](=O)[O-])c1 (centres undefined),-108,n,n,
Cc1cccc(Oc2nc(-c3ccccn3)nc3ccccc23)c1,-553,n,n,
N/C(=N\OC(=O)c1ccc(Cl)c([N+](=O)[O-])c1)c1ccccc1,-57,n,n,
Cc1c(C(=O)N2CCOCC2)c(S(=O)(=O)Nc2cccc(Br)c2)c(C)n1C,-44,n,n,
CC(C)c1ccc(NC(=S)Nc2cccc3ccccc23)cc1,n,x,x,
CCSc1nnc2nc3[nH]c4c(C)cccc4c3nn12,-76,n,n,
CC(=O)N(C)c1ccc(N=Cc2cc3c(cc2[N+](=O)[O-])OCO3)cc1,n,x,x,
CCN(CC)CCN(C(=O)c1ccc(C(C)=O)cc1)c1nc2ccc(Cl)cc2s1,-329,n,n,
CC(NC(=O)C1CCN(C(=O)c2cccs2)CC1)c1ccc(S(N)(=O)=O)cc1 (centres undefined),n,x,x,
O=C(Oc1ccc[nH]c1=O)c1cc([N+](=O)[O-])cc([N+](=O)[O-])c1,n,x,x,
SMILES,Apaf-1 act,Rh110 interf act,Apaf-1 act conf,others
CCC(C(=O)NCc1ccco1)n1nc(C)c2c(C)n(-c3ccccc3)nc2c1=O (centres undefined),-86,n,n,
COc1cccc(-c2sc3ccccc3c2-c2ccc(OCCN(C)C)cc2)c1,n,x,x,
NC(=O)[C@@H]1CCCNc2c(I)cc([N+](=O)[O-])cc2C(=O)N[C@@H](CCCN=C(N)N)C(=O)N[C@@H](CCCN=C(N)N)C(=O)N1,n,x,x,
CCCCCCCc1ccc(C2NC(=S)NC3=C2C(=O)c2ccccc23)cc1 (centres undefined),n,x,x,
NC[C@@H]1O[C@H](C23CC4CC(CC(C4)C2)C3)Cc2c1ccc(O)c2O,n,x,x,
COc1ccccc1NC(=O)c1nc[nH]c1C(=O)Nc1ccccc1OC,n,x,x,
COc1ccc(-c2c(C#Cc3ccc(N(C)C)cc3)c3ccccc3n2C)cc1,n,x,x,
c1ccc(-c2sc3ccccc3c2-c2ccc(OCCN3CCCC3)cc2)cc1,n,x,x,
CCC(CO)Oc1cc(NCc2cccc(Cl)c2)c2ncn(C(C)C)c2c1 (centres undefined),n,x,x,
Cc1c(Cl)cccc1N=C1SCCN1C(=O)CN1C(=O)NC2(CCCC2)C1=O,n,x,x,
O=C(/C=C\c1ccc2c(c1)OCO2)NC1(C(=O)Nc2ccc3c(c2)OCO3)CCCCC1,-87,n,n,
CCCCC(CCC(=O)Nc1cc([N+](=O)[O-])ccc1O)C(=O)O (centres undefined),-227,n,n,
CC(C)N=c1cc2n(-c3ccc(Cl)cc3)c3ccccc3nc-2cc1Nc1ccc(Cl)cc1,n,x,x,
O=C(COc1ccccc1)N1CCN=C1SCc1ccc(F)cc1,n,x,x,
Cc1ccc(S(=O)(=O)N2CCC(C(=O)OCC(=O)N(C)CC(=O)Nc3ccc(F)cc3)CC2)cc1C,n,x,x,
CCOC(=O)c1nn(-c2ccc(C)c(C)c2)c(=O)c2c(N)scc12,n,x,x,
Cc1cc(=O)[nH]c(N/N=C/c2ccc(Cl)c([N+](=O)[O-])c2)n1,-73,n,n,
O=C1c2cc(F)ccc2-n2c1nc1ccccc1c2=O,n,x,x,
CC(=O)N(/N=C1\Sc2ccccc2C1=O)c1ccc(C)cc1C,n,x,x,
COc1cc(NC(=O)CN2C(=O)NC3(CCOc4ccccc43)C2=O)cc(OC)c1 (centres undefined),n,x,x,
CCOC(=O)CNCCC(=O)c1ccc(Br)cc1,n,x,x,
COc1ccc(C(=O)/C=C/N(C)C)cc1OC,-107,n,n,
CCCCC[n+]1ccn(C2=C([O-])c3ccccc3C(=O)/C2=N\S(=O)(=O)c2ccc(Br)cc2)c1,n,x,x,
N#Cc1c(N)n(-c2ccccc2N)c2nc3ccccc3nc12,n,x,x,
COc1ccc(Cn2c(SCc3ccccc3C)nc3cc(OC)c(OC)cc3c2=N)cc1,n,x,x,
SMILES,Apaf-1 act,Rh110 interf act,Apaf-1 act conf,others
C#CCOCCOCCOCCNc1nc(N2CCN(C(=O)CCCCCCCCCCNC(=O)[C@H]([C@@H](C)CC)n3cc(CCCCCN)nn3)CC2)nc(N2CCN(C(=O)CCCCCCCCCCNC(=O)[C@H](CO)n3cc(CCCCCN)nn3)CC2)n1,n,x,x,
CSc1ccc(C=NNc2ccc(S(=O)(=O)Nc3ccccc3C(=O)O)cc2[N+](=O)[O-])cc1,-90,n,-133,Apaf1 act interf=n
Cc1[nH]c2ccc(CNS(=O)(=O)c3ccc(S(=O)(=O)N4CCOCC4)cc3)cc2c1C,-48,n,n,
Cc1ccc(NC(=O)C(C)N2C(=O)C3C4CC(C(Br)C4Br)C3C2=O)cc1 (centres undefined),-419,n,n,
COC1=CC(=O)c2ccccc2C1=O,n,x,x,
CC(C)(C)OC(=O)NCCCCCNC(=O)c1nc[nH]c1C(=O)NCCCCCNC(=O)OC(C)(C)C,-50,n,n,
COc1ccc(N2CCN(C(c3cc(OC)ccc3OC)c3nnnn3Cc3ccco3)CC2)cc1 (centres undefined),-258,n,n,
CC(C)n1cnc2c(NCc3ccccc3)cc(N[C@H](C)CO)cc21,n,x,x,
Cc1ccc(C)n1-c1nn(S(=O)(=O)c2cccc3cccnc23)c2cccc(F)c12,-40,n,n,
Cc1ccc(-n2nc3ccc(N)cc3n2)cc1C,n,x,x,

# Compound activity: PubChem, Sanford-Burnham Center for Chemical Genomics
